# From ChEMBL document CHEMBL4602675, “The Marine Natural Product Manzamine A Inhibits Cervical Cancer by Targeting the SIX1 Protein” (J Nat Prod, 2020)
# The source made the active and inactive calls. No cut-off for these calls is given here.
# Assays:
# SiHa [1] = assay: Induction of apoptosis in human SiHa cells assessed as viable cells at 4 uM after 24 hrs by Annexin V-FITC/PI double staining based flow cytometric analysis (reference value: 90.8%); assay type: functional; conditions: read-out: Activity
# [2] = target: Protein E6 (Human papillomavirus 16) (UniProt P03126); assay: Inhibition of Human papillomavirus type16 derived E6 in human SiHa cells assessed as increase in p53 protein expression at 2 to 4 uM after 48 hrs by Western blot analysis; assay type: cell-based
# Chain of Protein E6 (Human papillomavirus 16) (P03126 whole entry): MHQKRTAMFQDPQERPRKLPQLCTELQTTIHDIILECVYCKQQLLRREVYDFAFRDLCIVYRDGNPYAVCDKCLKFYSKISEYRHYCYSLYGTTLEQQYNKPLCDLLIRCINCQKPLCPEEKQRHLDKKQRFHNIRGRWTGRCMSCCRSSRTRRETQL
# In short: (§1)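 Cells were seeded at 1 × 10^6 per 100 mm dish and treated next day with 2 or 4 μM for 48 h. They were trypsinised, PBS-washed and lysed in RIPA with protease inhibitors. Equal protein was run on SDS-PAGE and transferred to PVDF. Primary antibodies were used at 1:500, with BSA 3% for blocking and antibodies for CK2α, Rb and pRb, otherwise 5% milk in TBST. HRP secondary at 1:2000, chemiluminescence detection.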
# C-33-A [3] = assay: Cell cycle arrest in human C33A cells assessed as accumulation at Sub G1 phase at 4 uM after 72 hrs by propidium iodide staining based flow cytometric analysis (reference value: 0.7%); assay type: functional
# In short: (§2)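 Cells in DMEM/10% FBS at 37 °C, 5% CO2 were given 4 μM for 24, 48 or 72 h, with DMSO as control. After trypsinization they were fixed in chilled 70% ethanol on ice for 30 min, treated with RNase A (1 mg/mL) for 30 min at room temperature, and stained with PI (20 μg/mL). At least 10 000 events were read by flow cytometry to give sub-G1, G0/G1, S and G2/M fractions; mean ± SEM.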
# Ca-Ski [4] = assay: Cell cycle arrest in human CaSki cells assessed as accumulation at G2/M phase at 4 uM after 48 hrs by propidium iodide staining based flow cytometric analysis (reference value: 29.5%); assay type: functional; in short: as §2
# C-33-A [5] = assay: Induction of apoptosis in human C33A cells assessed as viable cells at 4 uM after 24 hrs by Annexin V-FITC/PI double staining based flow cytometric analysis (reference value: 93.3%); assay type: functional; conditions: read-out: Activity
# Ca-Ski [6] = assay: Induction of apoptosis in human CaSki cells assessed as viable cells at 4 uM after 24 hrs by Annexin V-FITC/PI double staining based flow cytometric analysis (reference value: 84%); assay type: functional; conditions: read-out: Activity
# C-33-A [7] = assay: Induction of apoptosis in human C33A cells assessed as necrotic cells at 4 uM after 24 hrs by Annexin V-FITC/PI double staining based flow cytometric analysis; assay type: functional
# [8] = target: Casein kinase II subunit alpha (Homo sapiens) (UniProt P68400); assay: Potency index, ratio for inhibition activity of apigenin to test compound for inhibition of CK2alpha in human C33A cells after 48 hrs by Western blot analysis; assay type: cell-based; conditions: C-33-A
# Chain of Casein kinase II subunit alpha (Homo sapiens) (P68400 whole entry, looked up): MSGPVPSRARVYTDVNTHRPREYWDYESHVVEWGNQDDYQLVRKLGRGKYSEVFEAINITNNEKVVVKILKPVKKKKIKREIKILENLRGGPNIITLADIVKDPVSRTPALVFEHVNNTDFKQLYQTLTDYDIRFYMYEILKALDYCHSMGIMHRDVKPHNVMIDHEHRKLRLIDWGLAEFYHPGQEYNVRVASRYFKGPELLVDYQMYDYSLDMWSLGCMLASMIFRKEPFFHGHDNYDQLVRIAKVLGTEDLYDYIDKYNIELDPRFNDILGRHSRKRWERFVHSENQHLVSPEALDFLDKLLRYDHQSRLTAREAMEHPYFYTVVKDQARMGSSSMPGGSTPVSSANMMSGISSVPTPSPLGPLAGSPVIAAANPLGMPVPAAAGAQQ
# In short: (§3)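 Cells plated at 1 × 10^6 per 100 mm dish and treated next day for 48 h with test compound (2 or 4 μM) or apigenin (10, 20 or 40 μM). RIPA lysates with protease inhibitors; equal protein loaded for SDS-PAGE, then PVDF transfer. Blocked in 5% milk/TBST (3% BSA for CK2α); anti-SIX1 or anti-CK2α 1:500, HRP secondary 1:2000; chemiluminescent detection.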
# Ca-Ski [9] = assay: Cell cycle arrest in human CaSki cells assessed as accumulation at G0/G1 phase at 4 uM after 48 hrs by propidium iodide staining based flow cytometric analysis (reference value: 54.1%); assay type: functional; in short: as §2
# [10] = target: Casein kinase II subunit alpha (Homo sapiens) (UniProt P68400); assay: Inhibition of CK2alpha in human CaSki cells at 2 to 4 uM after 48 hrs by Western blot analysis; assay type: cell-based; conditions: Ca-Ski; in short: as §1
# SiHa [11] = assay: Cell cycle arrest in human SiHa cells assessed as accumulation at G0/G1 phase at 4 uM after 48 hrs by propidium iodide staining based flow cytometric analysis (reference value: 72.7%); assay type: functional; in short: as §2
# [12] = target: T1, Homeobox protein SIX1 (Homo sapiens) (UniProt Q15475); assay: Potency index, ratio for inhibition activity of apigenin to test compound for inhibition of SIX1 in human C33A cells after 48 hrs by Western blot analysis; assay type: cell-based; conditions: C-33-A; in short: as §3
# T1 sequence (whole entry): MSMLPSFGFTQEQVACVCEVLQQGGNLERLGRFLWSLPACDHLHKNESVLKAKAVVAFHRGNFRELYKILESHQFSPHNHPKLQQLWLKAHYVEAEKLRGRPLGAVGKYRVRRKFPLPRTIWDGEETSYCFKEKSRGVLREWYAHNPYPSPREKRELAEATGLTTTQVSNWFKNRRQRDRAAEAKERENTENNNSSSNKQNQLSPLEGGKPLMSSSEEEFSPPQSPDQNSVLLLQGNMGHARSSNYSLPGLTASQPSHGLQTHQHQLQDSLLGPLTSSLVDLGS
# HeLa = assay: Cell cycle arrest in human HeLa cells assessed as accumulation at G0/G1 phase at 4 uM after 72 hrs by propidium iodide staining based flow cytometric analysis (reference value: 76.4%); assay type: functional; in short: as §2
# SiHa [13] = assay: Cell cycle arrest in human SiHa cells assessed as increase in accumulation at G0/G1 phase at 4 uM incubated for 48 hrs by propidium iodide staining based flow cytometric analysis; assay type: functional
# In short: (§4)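 Cells in DMEM with 10% FBS, 2 mM L-glutamine, pen-strep, 37 °C, 5% CO2; seeded and left overnight, then treated at 4 μM with DMSO as control. Harvested by trypsin at 24, 48 or 72 h, fixed in chilled 70% ethanol 30 min on ice, RNase A (1 mg/mL) 30 min at room temperature, PI (20 μg/mL). Flow cytometry, ≥10 000 events, G0/G1, S, G2/M fractions; mean ± SEM.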
# Ca-Ski [14] = assay: Induction of apoptosis in human CaSki cells assessed as early apoptotic cells at 4 uM after 24 hrs by Annexin V-FITC/PI double staining based flow cytometric analysis (reference value: 12.2%); assay type: functional
# SiHa [15] = assay: Effect on total-Rb in human SiHa cells assessed decrease in Rb protein level at 2 to 4 uM after 48 hrs by Western blot analysis; assay type: ADME, cell-based; in short: as §1
# C-33-A [16] = assay: Induction of apoptosis in human C33A cells assessed as early apoptotic cells at 4 uM after 24 hrs by Annexin V-FITC/PI double staining based flow cytometric analysis (reference value: 4.3%); assay type: functional
# [17] = target: T1, Homeobox protein SIX1 (Homo sapiens); assay: Inhibition of SIX1 in human SiHa cells at 2 to 4 uM after 48 hrs by Western blot analysis; assay type: cell-based
# In short: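 SiHa cells in DMEM with 10% FBS were seeded at 1 × 10^6 per 100 mm dish and treated the next day at 2 or 4 μM for 48 h. Lysis was in RIPA buffer with protease inhibitors. Equal protein was run on SDS-PAGE and transferred to PVDF, blocked in 5% milk/TBST, probed with anti-SIX1 (1:500) then HRP secondary (1:2000), and detected by chemiluminescence.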
# Ca-Ski [18] = assay: Cell cycle arrest in human CaSki cells assessed as decrease in accumulation at S phase at 4 uM incubated up to 72 hrs by propidium iodide staining based flow cytometric analysis; assay type: functional; in short: as §2
# [19] = target: T1, Homeobox protein SIX1 (Homo sapiens); assay: Potency index, ratio for inhibition activity of apigenin to test compound for inhibition of SIX1 in human HeLa cells after 48 hrs by Western blot analysis; assay type: cell-based; in short: as §3
# C-33-A [20] = assay: Cell cycle arrest in human C33A cells assessed as accumulation at G0/G1 phase at 4 uM after 72 hrs by propidium iodide staining based flow cytometric analysis (reference value: 60%); assay type: functional; in short: as §2
# SiHa [21] = assay: Cell cycle arrest in human SiHa cells assessed as accumulation at G2/M phase at 4 uM after 48 hrs by propidium iodide staining based flow cytometric analysis (reference value: 14.7%); assay type: functional; in short: as §4
smiles,measurement,setting,value
O[C@]12C=C(c3nccc4c3[nH]c3ccccc34)[C@@H]3CCN(CCCC/C=C\CC1)C[C@@]31C[C@@H]3/C=C\CCCCN3[C@H]12 [MANZAMINE A],viability at 4 µM,SiHa [1],82.5%
same,inhibition,[2],Active
same,Activity,C-33-A [3],31.3%
same,Activity,Ca-Ski [4],10.1%
same,viability at 4 µM,C-33-A [5],72.7%
same,viability at 4 µM,Ca-Ski [6],81.4%
same,Activity,C-33-A [7],6.3%
same,Ratio,[8],10
same,Activity,Ca-Ski [9],82.4%
same,inhibition,[10],Active
same,Activity,SiHa [11],86.4%
same,Ratio,[12],10
same,Activity,HeLa,49.1%
same,fold change (FC),SiHa [13],1.2
same,Activity,Ca-Ski [14],16.9%
same,Activity,SiHa [15],Toxic
same,Activity,C-33-A [16],17.4%
same,inhibition,[17],Active
same,Activity,Ca-Ski [18],Active
same,Ratio,[19],10
same,Activity,C-33-A [20],34.2%
same,Activity,SiHa [21],8.2%
